CSN deneddyl inh = inhibitors of CSN-mediated cullin deneddylation, primary screen, biochemical, fluorescence polarization, uHTS | COP9 signalosome complex subunit 5 (Homo sapiens), Q92905 | Purified CSN, SCF-Nedd8-OG deneddylation | inhibition, % at 12.5 µM | actives 0.38% (n = 360,000) | AID 651999, 2013;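 active = pattern-corrected inhibition above about 35%, with an unprinted fluorescence ratio check between 0.5 and 1.5, limit read from the data, passing the limit was not always enough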;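 also: 0% = enzyme with substrate and 100% = substrate without enzyme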
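Material: purified human Csn5 enzyme expressed in HEK293T cells / Medium: Tris buffer pH 7.5, NaCl, DTT, Tween-20, trehalose, ovalbumin / Compound dosing: 12.5 µM single point / Schedule: 90 min incubation of compound, enzyme and substrate at room temperature / Signal: fluorescence polarization of the substrate / Control set: no-enzyme wells high, enzyme-with-substrate wells low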
Rpn11 block = Rpn11 (PSMD14) deubiquitinase inhibitors, primary screen, biochemical, fluorescence polarization, uHTS; inhibition, % at 20 µM; human 26S proteasome, Ub4-pepOG fluorescence polarization; 20S core pre-blocked with epoxomicin; actives 0.59% (n = 360,000);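 active = inhibition at 20 µM, scaled to each plate's controls, above about 33%, limit read from the data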
TPT1 inhibitor = Candida albicans TPT1 enzyme inhibitors, primary screen, biochemical, fluorescence polarization; tRNA 2'-phosphotransferase TPT1 (Candida albicans SC5314); recombinant caTPT1, FP RNA substrate dephosphorylation; inhibition, % at 5 µM; actives 0.81% (n = 300,000); AID 1962, 2009;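 active = inhibition above the mean of all tested compounds plus 3 SD, set per screening campaign, cut at about 24% in these data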;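 also: plate controls were DMSO alone for no effect and ferristatin control at 100 nM for full effect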
Neddyl block = inhibitors of cullin neddylation, primary screen, biochemical, TR-FRET, uHTS, NAE and Ubc12; NEDD8-conjugating enzyme Ubc12 (Homo sapiens) + NEDD8-activating enzyme E1 regulatory …; inhibition, % at 25 µM; actives 0.58% (n = 360,000); AID 651699, 2012; in the data active = inhibition above about 36%
Rin1 Abl inh = inhibitors of Rin1-Abl protein binding, primary screen, biochemical, TR-FRET | AID 588664, 2011 | Tyrosine-protein kinase ABL1 (Homo sapiens) + Ras and Rab interactor 1 (Homo sapiens), … | inhibition, % at 7.35 µM | actives 0.4% (n = 360,000); in the data active = inhibition above about 5%, passing the limit was not always enough
HNF4A DNA FP = change in binding of human HNF4A to DNA, primary screen, biochemical, fluorescence polarization, FITC-DNA; Hepatocyte nuclear factor 4-alpha (Homo sapiens), P41235; 1 h; activity change, % at 10 µM; actives 0.3% (n = 360,000); in the data active = activity change above about 30%, passing the limit was not always enough
Rin1 Abl conf = Rin1-Abl binding inhibitor retest, confirmation, biochemical, TR-FRET; shares compounds with Rin1 Abl inh; purified proteins; inhibition, % at 7.35 µM; actives 49% (n = 1,300)
GFP quench = GFP fluorescence inhibitors and quenchers, artefact control for Rin1-Abl interaction inhibitor project, biochemical; shares compounds with Rin1 Abl inh; inhibitors/quenchers counterscreen; inhibition, % at 6.75 µM; actives 8.5% (n = 1,300);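 also: ABL1-eGFP fusion protein alone without its partner RIN1-SBP; 0% = protein with vehicle and 100% = wells lacking protein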
Active calls of the source: *. This is a sample that favours compounds with a hit; in the whole collection about 2.4% have one here. Rule as the data show it, unless noted: active = inhibition above about 6.5%; inactive = the rest.

Results for NCCC(=O)NC[C@H]1O[C@@H](n2cnc3c(N)ncnc32)[C@H](O)[C@@H]1O ?
CSN deneddyl inh: 4; Rpn11 block: -8; Neddyl block: -5; Rin1 Abl inh: -1; HNF4A DNA FP: 2

What do the screens show for `CC(C)[C@H](NC(=O)c1cccc(S(=O)(=O)N2CCOCC2)c1)C(=O)OCC(=O)Nc1cccc(Br)c1`?
CSN deneddyl inh: 0; Rpn11 block: -12; Neddyl block: -4; Rin1 Abl inh: 2; HNF4A DNA FP: 3

How did Cc1cc(C)c2nc(N3C(=O)C(O)=C(C(=O)c4ccco4)C3c3cccc(O)c3)sc2c1 (stereo not drawn) do in these assays?
CSN deneddyl inh: 3; Rpn11 block: 11; Neddyl block: 1; Rin1 Abl inh: 0; HNF4A DNA FP: 4

Results for COc1ccc(-n2ncc3c(N4CCCCC4)ncnc32)cc1 ?
CSN deneddyl inh: -2; Rpn11 block: 3; TPT1 inhibitor: -2; Neddyl block: 38*; Rin1 Abl inh: 6.1*; HNF4A DNA FP: 2; Rin1 Abl conf: -4; GFP quench: 1

How did S=C(NCCN1CCOCC1)N/N=C/c1cccs1 do in these assays?
CSN deneddyl inh: -1; Rpn11 block: -6; TPT1 inhibitor: -1; Neddyl block: -8; Rin1 Abl inh: -2; HNF4A DNA FP: 5

Results for Cc1cc(C(=O)N/N=C/c2ccc(-c3cccc([N+](=O)[O-])c3)o2)n[nH]1 ?
CSN deneddyl inh: 4; Rpn11 block: 2; TPT1 inhibitor: -1; Neddyl block: -31; Rin1 Abl inh: -4; HNF4A DNA FP: -1

What do the screens show for `Cc1noc(C)c1COC(=O)c1ccc(-c2nc3ccccc3s2)s1`?
CSN deneddyl inh: -4; Rpn11 block: -7; TPT1 inhibitor: 5; Neddyl block: 29; Rin1 Abl inh: 1; HNF4A DNA FP: 0

How did Cc1nc2nc(-c3ccc(Cl)cc3)cn2nc1C do in these assays?
CSN deneddyl inh: 4; Rpn11 block: 6; TPT1 inhibitor: 7; Neddyl block: 39; Rin1 Abl inh: 4; HNF4A DNA FP: -2

How did Cn1cccc1C(=O)OCC(=O)NC(=O)c1ccc(Cl)cc1 do in these assays?
CSN deneddyl inh: 4; Rpn11 block: -3; Neddyl block: -28; Rin1 Abl inh: -2; HNF4A DNA FP: 8

What do the screens show for `OC[C@@H]1CN(Cc2ccc(Cl)cc2)C[C@H](n2cnc3c(NC4CCC4)ncnc32)O1`?
CSN deneddyl inh: -2; Rpn11 block: 6; Neddyl block: 10; Rin1 Abl inh: 12*; HNF4A DNA FP: 1; Rin1 Abl conf: 9.4*; GFP quench: -1

What do the screens show for `COCCn1c(C)cc(C(=O)CSc2nnc(-c3cccnc3)n2-c2ccccc2F)c1C`?
CSN deneddyl inh: -7; Rpn11 block: 13; TPT1 inhibitor: 9; Neddyl block: 1; Rin1 Abl inh: 10*; HNF4A DNA FP: 6; Rin1 Abl conf: 1; GFP quench: -1

Results for Fc1ccc(-c2nnc(-c3ccc4ccccc4c3)o2)cc1 ?
CSN deneddyl inh: 4; Rpn11 block: 0; Neddyl block: 28; Rin1 Abl inh: 1; HNF4A DNA FP: 0

How did O=C(CCc1ccc(S(=O)(=O)N2CCOCC2)cc1)N/N=C/c1ccc(O)c(O)c1O do in these assays?
CSN deneddyl inh: -4; Rpn11 block: -9; TPT1 inhibitor: 1; Neddyl block: -17; Rin1 Abl inh: 13*; HNF4A DNA FP: -3; Rin1 Abl conf: 11*; GFP quench: 9.4*

Results for Brc1ccc(N=NNc2ccccc2)cc1 ?
CSN deneddyl inh: 4; Rpn11 block: 1; TPT1 inhibitor: -3; Neddyl block: -2; Rin1 Abl inh: 5.8*; HNF4A DNA FP: -2; Rin1 Abl conf: -2; GFP quench: -1

Results for CCOC(=O)C1=C(C)NC2=C(C(=O)CCC2)C1c1cccnc1 (stereo not drawn) ?
CSN deneddyl inh: -3; Rpn11 block: 2; TPT1 inhibitor: 2; Rin1 Abl inh: 11*; HNF4A DNA FP: -1; Rin1 Abl conf: -3; GFP quench: 1

How did COc1cccc(NS(=O)(=O)c2ccc3c(c2)C2C=CCC2C(c2ccc(C(=O)O)cc2)N3)c1 (stereo not drawn) do in these assays?
CSN deneddyl inh: 24; Rpn11 block: -15; TPT1 inhibitor: 17; Neddyl block: -10; Rin1 Abl inh: 12*; HNF4A DNA FP: -46; Rin1 Abl conf: 3; GFP quench: 7.1*

What do the screens show for `O=C(Nc1ccccc1C(=O)Nc1ccc(Br)cn1)c1cccc([N+](=O)[O-])c1`?
CSN deneddyl inh: 9; Rpn11 block: 1; TPT1 inhibitor: 2; Neddyl block: -6; Rin1 Abl inh: 1; HNF4A DNA FP: 2

How did Oc1ccc(N=Nc2ccc3c(c2)OCCO3)c2cccnc12 do in these assays?
CSN deneddyl inh: 0; Rpn11 block: 26; TPT1 inhibitor: 2; Neddyl block: -61; Rin1 Abl inh: 11*; HNF4A DNA FP: -5; Rin1 Abl conf: 8.4*; GFP quench: 8.1*

How did CC(C)(C)c1ccc(CC(=O)N2CCC2(C)C(=O)NS(=O)(=O)c2ccc(Cl)s2)cc1 (stereo not drawn) do in these assays?
CSN deneddyl inh: -5; Rpn11 block: -13; Neddyl block: 10; Rin1 Abl inh: -6; HNF4A DNA FP: 2

What do the screens show for `CS(=O)(=O)N(CC(=O)Nc1ccc(S(=O)(=O)N2CCOCC2)cc1)c1ccccc1Br`?
CSN deneddyl inh: -3; Rpn11 block: 0; TPT1 inhibitor: -3; Neddyl block: 6; Rin1 Abl inh: 9.4*; HNF4A DNA FP: -5; Rin1 Abl conf: -3; GFP quench: 2

How did Cc1cc(=O)oc2cc(OCC3CC(c4ccccc4)=NO3)ccc12 (stereo not drawn) do in these assays?
CSN deneddyl inh: -1; Rpn11 block: 4; TPT1 inhibitor: 0; Neddyl block: 26; Rin1 Abl inh: 11*; HNF4A DNA FP: -2; Rin1 Abl conf: -5; GFP quench: -2
